Legend:
[1] = in vivo
GBM culture GBM-1 = assay: XTT cell proliferation assay; format: cell-based, Mouse; conditions: mouse GBM culture GBM-1; 36 hours; mean of three experiments ± SD
How it was run: (§1)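 Primary human or mouse GBM cultures (DMEM, 10% FBS) were seeded at 5000 cells per 96-well well. Cells were cultured with test compound or vehicle for 36 h. Proliferation was read by XTT assay in quadruplicate. IC50 came from nonlinear-regression curve fitting.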

GBM culture GBM15 = assay: XTT cell proliferation assay; format: cell-based, Human; conditions: human GBM culture GBM15; 36 hours; mean of three experiments ± SD
How it was run: as §1

[2] = in clinical evaluation for various cancers; cited from earlier work
GBM culture GBM8 = assay: XTT cell proliferation assay; format: cell-based, Human; conditions: human GBM culture GBM8; 36 hours; mean of three experiments ± SD
How it was run: as §1

GBM culture 2231 = assay: XTT cell proliferation assay; format: cell-based, Mouse; conditions: mouse GBM culture 2231; 36 hours; mean of three experiments ± SD
How it was run: as §1

GBM culture GBM39 = assay: XTT cell proliferation assay; format: cell-based, Human; conditions: human GBM culture GBM39; 36 hours; mean of three experiments ± SD
How it was run: as §1

GBM culture 69 = assay: XTT cell proliferation assay; format: cell-based, Mouse; conditions: mouse GBM culture 69; 36 hours; mean of three experiments ± SD
How it was run: as §1

GBM culture GBM22 = assay: XTT cell proliferation assay; format: cell-based, Human; conditions: human GBM culture GBM22; 36 hours; mean of three experiments ± SD
How it was run: as §1

GBM culture GBM12 = assay: XTT cell proliferation assay; format: cell-based, Human; conditions: human GBM culture GBM12; 36 hours; mean of three experiments ± SD
How it was run: as §1

GBM culture GBM-2 = assay: XTT cell proliferation assay; format: cell-based, Mouse; conditions: mouse GBM culture GBM-2; 36 hours; mean of three experiments ± SD
How it was run: as §1

GBM culture 103 = assay: XTT cell proliferation assay; format: cell-based, Mouse; conditions: mouse GBM culture 103; 36 hours; mean of three experiments ± SD
How it was run: as §1

GBM culture 2000 = assay: XTT cell proliferation assay; format: cell-based, Mouse; conditions: mouse GBM culture 2000; 36 hours; mean of three experiments ± SD
How it was run: as §1

GBM culture 2414 = assay: XTT cell proliferation assay; format: cell-based, Mouse; conditions: mouse GBM culture 2414; 36 hours; mean of three experiments ± SD
How it was run: as §1

GBM culture 2415 = assay: XTT cell proliferation assay; format: cell-based, Mouse; conditions: mouse GBM culture 2415; 36 hours; mean of three experiments ± SD
How it was run: as §1

GBM culture GBM43 = assay: XTT cell proliferation assay; format: cell-based, Human; conditions: human GBM culture GBM43; 36 hours; mean of three experiments ± SD
How it was run: as §1

GBM culture GBM59 = assay: XTT cell proliferation assay; format: cell-based, Human; conditions: human GBM culture GBM59; 36 hours; mean of three experiments ± SD
How it was run: as §1

GBM culture 46 = assay: XTT cell proliferation assay; format: cell-based, Mouse; conditions: mouse GBM culture 46; 36 hours; mean of three experiments ± SD
How it was run: as §1

GBM culture 2736 = assay: XTT cell proliferation assay; format: cell-based, Mouse; conditions: mouse GBM culture 2736; 36 hours; mean of three experiments ± SD
How it was run: as §1

GBM culture 2227 = assay: XTT cell proliferation assay; format: cell-based, Mouse; conditions: mouse GBM culture 2227; 36 hours; mean of three experiments ± SD
How it was run: as §1

GBM culture 102 = assay: XTT cell proliferation assay; format: cell-based, Mouse; conditions: mouse GBM culture 102; 36 hours; mean of three experiments ± SD
How it was run: as §1

GBM culture 41 = assay: XTT cell proliferation assay; format: cell-based, Mouse; conditions: mouse GBM culture 41; 36 hours; mean of three experiments ± SD
How it was run: as §1

GBM culture GBM6 = assay: XTT cell proliferation assay; format: cell-based, Human; conditions: human GBM culture GBM6; 36 hours; mean of three experiments ± SD
How it was run: as §1

GBM culture 42 = assay: XTT cell proliferation assay; format: cell-based, Mouse; conditions: mouse GBM culture 42; 36 hours; mean of three experiments ± SD
How it was run: as §1

Question: Which “accumulation in mouse brain” value ([1]; ip) does the source give for C=CCNC1=C2C[C@@H](C)C[C@H](OC)[C@H](O)[C@@H](C)/C=C(\C)[C@H](OC(N)=O)[C@@H](OC)/C=C\C=C(/C)C(=O)NC(=CC1=O)C2=O [17-AAG, 17-allylamino-17-demethoxygeldanamycin, reference compound] here?
Answer: rapidly declines to undetectable levels

Question: What about the Brain concentration ([1]; mouse) of the same compound?
Answer: 2.6 ng/g

Question: And the IC50 (GBM culture GBM-1)?
Answer: 208 ± 9.6 nM

Question: And the IC50 (GBM culture GBM15)?
Answer: 110 ± 13.4 nM

Question: What about the toxicity on exposure [2] of the same compound?
Answer: dose-limiting hepatotoxicity

Question: And the IC50 (GBM culture GBM8)?
Answer: 8010 ± 543 nM

Question: What about the IC50 (GBM culture 2231) of the same compound?
Answer: 737 ± 72 nM

Question: What about the IC50 (GBM culture GBM39) of the same compound?
Answer: 241.7 ± 1.2 nM

Question: What about the IC50 (GBM culture 69) of the same compound?
Answer: 91 ± 4.3 nM

Question: What about the IC50 (GBM culture GBM22) of the same compound?
Answer: 4670 ± 148 nM

Question: What about the IC50 (GBM culture GBM12) of the same compound?
Answer: 2580 ± 166 nM

Question: And the IC50 (GBM culture GBM-2)?
Answer: 1100 ± 119 nM

Question: And the IC50 (GBM culture 103)?
Answer: 794 ± 28.7 nM

Question: And the IC50 (GBM culture 2000)?
Answer: 345 ± 75.5 nM

Question: And the IC50 (GBM culture 2414)?
Answer: 205 ± 13.1 nM

Question: What about the IC50 (GBM culture 2415) of the same compound?
Answer: 329 ± 50.1 nM

Question: And the IC50 (GBM culture GBM43)?
Answer: 86.9 ± 2.3 nM

Question: And the IC50 (GBM culture GBM59)?
Answer: 211 ± 11 nM

Question: What about the IC50 (GBM culture 46) of the same compound?
Answer: 91.9 ± 1.4 nM

Question: And the IC50 (GBM culture 2736)?
Answer: 381 ± 24.1 nM

Question: And the IC50 (GBM culture 2227)?
Answer: 712 ± 54.4 nM

Question: And the IC50 (GBM culture 102)?
Answer: 626.2 ± 6 nM

Question: And the IC50 (GBM culture 41)?
Answer: 100 ± 5 nM

Question: And the IC50 (GBM culture GBM6)?
Answer: 531.7 ± 5 nM

Question: What about the IC50 (GBM culture 42) of the same compound?
Answer: 166 ± 24.9 nM

Source: paper PMC2937276 (Molecular cancer therapeutics, 2010)
